Source: PubChem (several laboratories)
RAM network inh: blocks the yeast RAM network. S. cerevisiae dse1pr::URA3 reporter, 5-FOA growth OD615, 2 d; analog-sensitive cbk1-as2 kinase mutant strain. inhibition, % at 50 µM. 1.8% of 190,000 active. AID 868;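 active means inhibition above a set limit, 3 SD over mean compound inhibition, cut at about 8.4% in these data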;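 further: 0% = DMSO-only wells with no growth and 100% = 10 µM 1-NA-PP1 full growth; inhibition rescues growth on 5-FOA so higher OD means more RAM inhibition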
Measles CPE: protection of cells from measles virus. 1.5% of 140,000 active. Measles virus-infected cells, CPE protection, absorbance. protection (pct of control), % at 4 µM; in the data active means protection mostly above about 24%, no sharp cut-off; inactive means mostly below about 26%
BB579 growth dn: yeast BB579 growth reduction in restrictive medium. inhibition, % at 10 µM. AID 804. S. cerevisiae BB579 growth, OD615, 48 h. 0.51% of 140,000 active;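 active means inhibition above a set limit, 3 SD over the mean compound inhibition, cut at about 44% in these data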
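Assay system – yeast BB579 (DeaD) · Dosing – single compound dose of 10 µM, 0.25% DMSO final · Detection – OD615 turbidity measurement · Buffer or medium – CSMM-D restrictive synthetic medium containing dextrose (glucose) · Benchmarks – positive control amphotericin B 10 µg/mL · Incubation – 48 h exposure, 30 °C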
Yeast life ext: extends the lifespan of yeast; S. cerevisiae growth with nicotinamide, OD615; deaD strain in restrictive glucose medium; inhibition of the nicotinamide effect, % at 10 µM; 0.68% of 130,000 active;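 active means inhibition above a set limit, placed 3 SD over the median of all compounds, cut at about 26% in these data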;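 further: 0% = nicotinamide-treated wells and 100% = cells grown without nicotinamide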
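System: Modified budding yeast, DeaD strain | Buffer or medium: Restrictive glucose medium | Also added: 1.5 mM nicotinamide | Doses: 10 µM single point, 0.25% DMSO | Schedule: 48 h compound exposure at 30 °C, humidified | Detection: Absorbance at 615 nm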
* = called active by the depositor. This is a sample that favours compounds with a hit; in the whole collection about 3.8% have one here.

Results for COc1ccc(-c2csc(/C(C#N)=C\c3cccc([N+](=O)[O-])c3)n2)cc1 ?
RAM network inh: 5; Measles CPE: 8; BB579 growth dn: -45; Yeast life ext: -2

What do the screens show for `CCOC(=O)c1ccc(-c2cc(C)no2)[nH]1`?
RAM network inh: 0; Measles CPE: 10; BB579 growth dn: -5; Yeast life ext: -6

How did CSC1=NSC2=NC(=O)/C(=C\c3coc4ccccc4c3=O)C(=N)N12 do in these assays?
RAM network inh: 1; Measles CPE: 7; BB579 growth dn: 70*; Yeast life ext: 21

Results for CN(C)Cc1c(-c2ccc(Cl)cc2)nc2ccc(Cl)cn12 ?
RAM network inh: 0

How did CN(C)S(=O)(=O)c1ccc(C(=O)Nc2nc(-c3cc4ccccc4o3)cs2)cc1 do in these assays?
RAM network inh: 3; Measles CPE: 9; BB579 growth dn: -57; Yeast life ext: 28*

What do the screens show for `O=C(/C=C/c1cccc([N+](=O)[O-])c1)NCCSCc1c(Cl)cccc1Cl`?
RAM network inh: 9.7*; Measles CPE: 27; BB579 growth dn: -46; Yeast life ext: -1

How did COc1ccc(CC(=O)NNC(=O)c2cccs2)cc1 do in these assays?
RAM network inh: 1; Measles CPE: 17; BB579 growth dn: -23; Yeast life ext: -1

What do the screens show for `CCOCC(=O)Nc1nc2ccc(C)cc2s1`?
RAM network inh: -1; Measles CPE: 12; BB579 growth dn: -7; Yeast life ext: -2

Results for CCS(=O)(=O)c1ccc(C(=O)Nc2ccccc2OC)c(Cl)c1Cl ?
RAM network inh: 1

Results for O=C(Nc1scc(-c2ccc(F)cc2)c1C(=O)O)c1ccco1 ?
RAM network inh: 4; Measles CPE: 4; BB579 growth dn: -18; Yeast life ext: 97*

Results for NC(N)=Nc1nc(C2COc3ccccc3O2)cs1 (stereo not drawn) ?
RAM network inh: 1; Measles CPE: 13; BB579 growth dn: -24; Yeast life ext: 0

Results for CN(C)S(=O)(=O)c1cccc(C(=O)NC2CCCc3ccccc32)c1 (stereo not drawn) ?
RAM network inh: 4; Measles CPE: 13; BB579 growth dn: -29; Yeast life ext: -9

What do the screens show for `CSc1nccc(-c2cc(Cl)sc2Cl)n1`?
RAM network inh: 4; Measles CPE: 19*; BB579 growth dn: -40; Yeast life ext: -22

How did COCCCNC(=O)c1c(N)n(/N=C/c2cccnc2)c2nc3ccccc3nc12 do in these assays?
RAM network inh: 11*; Measles CPE: 8; BB579 growth dn: -36; Yeast life ext: -19

What do the screens show for `CCC(C(=O)OCC(=O)Nc1cc(Cl)cc(Cl)c1)c1ccccc1` (stereo not drawn)?
RAM network inh: 11*; Measles CPE: 5; BB579 growth dn: -63; Yeast life ext: 2

How did O=c1cc(-c2ccccc2)n(S(=O)(=O)c2ccccc2)o1 do in these assays?
RAM network inh: -1; Measles CPE: 35; BB579 growth dn: 80*; Yeast life ext: 2

What do the screens show for `N#Cc1nc(-c2ccc(OCc3ccccc3)cc2)oc1N1CCC(C(N)=O)CC1`?
RAM network inh: 8.6*; Measles CPE: 5; BB579 growth dn: -3; Yeast life ext: -23

How did COc1ccc2nc(NC(=S)N(C)C)sc2c1 do in these assays?
RAM network inh: -1; Measles CPE: 5; BB579 growth dn: 65*; Yeast life ext: -11

What do the screens show for `O=C1OC(c2ccccc2)c2ccc3ccccc3c21` (stereo not drawn)?
RAM network inh: 2; Measles CPE: 9; BB579 growth dn: -14; Yeast life ext: -1

Results for O=c1c(C(c2ccccc2)c2c(O)sc3ccccc3c2=O)c(O)sc2ccccc12 ?
Measles CPE: 5; BB579 growth dn: -9; Yeast life ext: 26*

Results for O=C(COC(=O)C(Cc1ccccc1)NC(=O)c1ccc(Cl)cc1)c1ccc(Cl)cc1 (stereo not drawn) ?
RAM network inh: 9.1*; Measles CPE: 50; BB579 growth dn: -17; Yeast life ext: 3

What do the screens show for `CCSc1ncc(/C=N/Nc2ccc([N+](=O)[O-])cc2)n1C`?
RAM network inh: 4; Measles CPE: 7; BB579 growth dn: -10; Yeast life ext: -1

How did Cc1ccccc1C(=O)NN1C(=O)CSC1=S do in these assays?
RAM network inh: 0; Measles CPE: 30; BB579 growth dn: -16; Yeast life ext: 14

What do the screens show for `COc1ccc(CNC(C)C(=O)Nc2ccc3ccccc3c2)cc1OC` (stereo not drawn)?
RAM network inh: 1

What do the screens show for `COc1ccc(CNc2nc3c(c(=O)n(Cc4ccc(Br)cc4)c(=O)n3C)n2C)cc1`?
RAM network inh: 8.8*; Measles CPE: 15; BB579 growth dn: -55; Yeast life ext: -15

How did CCOC(=S)SCC(=O)N1CCc2cc(OC)c(OC)cc2C1C1C(=O)CC(C)(C)CC1=O (stereo not drawn) do in these assays?
RAM network inh: 1; Measles CPE: 3; BB579 growth dn: -12; Yeast life ext: 7

How did O=C(OCn1ncc(Br)c(Br)c1=O)c1ccccc1Cl do in these assays?
RAM network inh: 2; Measles CPE: 1; BB579 growth dn: 73*; Yeast life ext: 23

What do the screens show for `CCCC(=O)N1CCN(c2ccc(NC(=O)c3cc4ccccc4o3)cc2)CC1`?
RAM network inh: 3; Measles CPE: 60*; BB579 growth dn: -15; Yeast life ext: -7

How did CCCCCCCOc1ccc(-c2ccc(C#N)cn2)cc1 do in these assays?
RAM network inh: 10*; Measles CPE: 3; BB579 growth dn: -12; Yeast life ext: -2

Results for CCN1C(=O)c2cccc3c(NS(=O)(=O)c4ccc(NC(C)=O)cc4)ccc1c23 ?
RAM network inh: 4; Measles CPE: 11; BB579 growth dn: -29; Yeast life ext: -8

How did O=C(NC1CCCCC1)NC1CC2CCC(C1)N2C(=O)NC1CCCCC1 (stereo not drawn) do in these assays?
RAM network inh: 0; Measles CPE: 25*; BB579 growth dn: -3; Yeast life ext: -11

Results for CCCS(=O)(=O)N1CCN=C1SCc1cccc(C)c1 ?
RAM network inh: -1

How did CCOC(=O)c1nn(-c2ccc(OCC)cc2)c2nc(-c3ccco3)c(C#N)c(=O)n12 do in these assays?
RAM network inh: 3; Measles CPE: 6; BB579 growth dn: -28; Yeast life ext: -4

Results for COc1ccc(/C=N/NC(=O)CSc2nnc(CCCc3ccc(OC)c(C)c3)o2)cc1 ?
RAM network inh: 10*; Measles CPE: 2; BB579 growth dn: -37; Yeast life ext: -1

What do the screens show for `COc1ccc(N=Cc2nc(-c3ccco3)oc2O)cc1`?
RAM network inh: 6; Measles CPE: 16; BB579 growth dn: -35

Results for O=C(C(Cc1ccccc1)n1cccc1)N1CCN(Cc2ccccc2)CC1 (stereo not drawn) ?
RAM network inh: 0; Measles CPE: 19; BB579 growth dn: 35; Yeast life ext: -1

Results for CN1C(=O)c2ccc(N(C)C)cc2C1=O ?
RAM network inh: 0; Measles CPE: 13; BB579 growth dn: 21

What do the screens show for `Cc1c([N+](=O)[O-])c(C(=O)N2CCCC2)nn1C`?
RAM network inh: 1; Measles CPE: 69*; BB579 growth dn: -51; Yeast life ext: 1

Results for NC(=O)C1C(c2ccccc2)=C1c1ccccc1 ?
RAM network inh: 1; Measles CPE: 57*; BB579 growth dn: -1; Yeast life ext: -3
